In ChEMBL document CHEMBL4251645, “Synthesis of C3-Neoglycosides of digoxigenin and their anticancer activities” (2018):
The source made the active and inactive calls. No cut-off for these calls is given here.

Assays:
NCI-H460 [1] = assay: Induction of Nur77 protein expression in human NCI-H460 cells at 20 nM after 3 hrs by Western blot assay; format: functional, cell-based
In short: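 NIH-H460 cells exposed to 20 nM glycoside for 3 h and lysed. Equal lysate amounts run on 8% SDS-PAGE and blotted to PVDF, then blocked in 5% milk/TBST for 1 h. Anti-Nur77 (1:1000) applied overnight at 4 °C, secondary antibody for 1 h, ECL detection. β-actin (1:10000) reprobe served as loading control.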

NCI-H460 [2] = assay: Cytotoxicity against human NCI-H460 cells assessed as reduction in cell viability at 50 nM after 48 hrs by MTT assay; format: functional, cell-based
In short: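 NIH-H460 cells (ATCC; RPMI 1640, 10% FBS, L-glutamine, penicillin/streptomycin) seeded at 3 × 10^3/well, then given medium with 50 nM glycoside for 48 h. MTT ([…]) added for 4 h at 37 °C, formazan dissolved in DMSO, absorbance at 560 nm.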

NCI-H460 [3] = assay: Induction of apoptosis in human NCI-H460 cells assessed as early apoptotic cells at 20 nM after 12 hrs by Annexin V-FITC/propidium iodide staining based flow cytometry (reference value: 4.72%); format: functional
In short: (§1)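 NIH-H460 cells seeded at 1 × 10^5/well and given 20 nM glycoside for 12 h. Cells trypsinized, spun at 1,500 rpm for 5 min and resuspended in Annexin V binding buffer. Annexin V-FITC stain for 15 min, then propidium iodide for 5 min. Populations quantified by FACS Calibur flow cytometry.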

[4] = biological target: Nuclear receptor subfamily 4immunitygroup A member 1 (Homo sapiens) (UniProt P22736); assay: Induction of Nur77 protein translocation from nucleus to cytoplasm in human NCI-H460 cells at 20 nM by DAPI staining based immunofluorescence microscopic method; format: cell-based; settings: TDE = time-dependent effect
In short: (§2)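 NIH-H460 cells given 20 nM glycoside for 3, 6 and 9 h. Cells permeabilized with 0.1% Triton X-100 for 15 min and blocked in 1% BSA for 30 min. Anti-Nur77 applied at 37 °C for 1 h, then Cy3 anti-rabbit IgG for 30 min at room temperature. DAPI stained nuclei; confocal imaging scored Nur77 nuclear versus cytoplasmic location.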

NCI-H460 [5] = assay: Induction of apoptosis in human NCI-H460 cells assessed as necrotic cells at 20 nM after 12 hrs by Annexin V-FITC/propidium iodide staining based flow cytometry (reference value: 0.93%); format: functional; in short: as §1
NCI-H460 [6] = assay: Induction of apoptosis in human NCI-H460 cells assessed as late apoptotic cells at 20 nM after 12 hrs by Annexin V-FITC/propidium iodide staining based flow cytometry (reference value: 2.54%); format: functional; in short: as §1
[7] = biological target: Nuclear receptor subfamily 4immunitygroup A member 1 (Homo sapiens) (UniProt P22736); assay: Induction of Nur77 protein translocation from nucleus to cytoplasm in human NCI-H460 cells at 20 nM after 9 hrs by DAPI staining based immunofluorescence microscopic method; format: cell-based; in short: as §2
NCI-H460 [8] = assay: Induction of apoptosis in human NCI-H460 cells assessed as live cells at 20 nM after 12 hrs by Annexin V-FITC/propidium iodide staining based flow cytometry (reference value: 91.81%); format: functional; in short: as §1
NCI-H460 [9] = assay: Induction of apoptosis in human NCI-H460 cells assessed as early apoptotic cells after 12 hrs by Annexin V-FITC/propidium iodide staining based flow cytometry (reference value: 4.72%); format: functional
NCI-H460 [10] = assay: Induction of apoptosis in human NCI-H460 cells assessed as necrotic cells after 12 hrs by Annexin V-FITC/propidium iodide staining based flow cytometry (reference value: 0.93%); format: functional
NCI-H460 [11] = assay: Induction of apoptosis in human NCI-H460 cells assessed as live cells after 12 hrs by Annexin V-FITC/propidium iodide staining based flow cytometry (reference value: 91.81%); format: functional
NCI-H460 [12] = assay: Induction of apoptosis in human NCI-H460 cells assessed as late apoptotic cells after 12 hrs by Annexin V-FITC/propidium iodide staining based flow cytometry (reference value: 2.54%); format: functional

Sequence of Nuclear receptor subfamily 4immunitygroup A member 1 (Homo sapiens) (P22736 whole entry): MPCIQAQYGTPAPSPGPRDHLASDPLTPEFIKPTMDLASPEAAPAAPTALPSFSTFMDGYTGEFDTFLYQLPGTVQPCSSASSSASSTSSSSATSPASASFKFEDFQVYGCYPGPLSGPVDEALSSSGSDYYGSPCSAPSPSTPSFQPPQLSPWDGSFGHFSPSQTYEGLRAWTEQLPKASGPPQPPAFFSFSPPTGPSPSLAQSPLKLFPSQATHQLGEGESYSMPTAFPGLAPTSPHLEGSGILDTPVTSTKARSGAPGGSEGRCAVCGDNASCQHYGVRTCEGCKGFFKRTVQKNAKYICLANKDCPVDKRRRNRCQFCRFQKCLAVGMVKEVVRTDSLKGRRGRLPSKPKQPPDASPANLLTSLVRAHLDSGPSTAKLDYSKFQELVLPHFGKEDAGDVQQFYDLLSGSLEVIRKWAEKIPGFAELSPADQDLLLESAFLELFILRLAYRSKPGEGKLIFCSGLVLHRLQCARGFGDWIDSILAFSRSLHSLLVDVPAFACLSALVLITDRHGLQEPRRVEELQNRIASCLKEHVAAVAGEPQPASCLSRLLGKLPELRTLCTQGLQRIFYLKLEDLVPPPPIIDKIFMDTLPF

Compound: C[C@]12CC[C@H](OC3O[C@H](CO)[C@@H](O[C@@H]4O[C@H](CO)[C@H](O)[C@H](O)[C@H]4O)[C@H](O)[C@H]3O)C[C@H]1CC[C@@H]1[C@@H]2C[C@@H](O)[C@]2(C)[C@@H](C3=CC(=O)OC3)CC[C@]12O (stereo not given in full)
- Activity (NCI-H460 [1]): Active

Compound: C[C@]12CC[C@H](OC3O[C@H](CO)[C@H](O)[C@H](O)[C@H]3O)C[C@H]1CC[C@@H]1[C@@H]2C[C@@H](O)[C@]2(C)[C@@H](C3=CC(=O)OC3)CC[C@]12O (stereo not given in full)
- Activity (NCI-H460 [1]): Active

Compound: C[C@]12CC[C@H](OC3OC[C@@H](O)[C@@H](O)[C@H]3O)C[C@H]1CC[C@@H]1[C@@H]2C[C@@H](O)[C@]2(C)[C@@H](C3=CC(=O)OC3)CC[C@]12O (stereo not given in full)
- Activity (NCI-H460 [2]): Active
- Activity (NCI-H460 [1]): Active
- Activity (NCI-H460 [3]): 10.21%
- Activity [4]: Tde
- Activity (NCI-H460 [5]): 1.24%
- Activity (NCI-H460 [6]): 4.58%
- Activity [7]: Active
- Activity (NCI-H460 [8]): 83.97%

Compound: C[C@H]1O[C@@H](O[C@H]2[C@@H](O)C[C@H](O[C@H]3[C@@H](O)C[C@H](O[C@H]4CC[C@@]5(C)[C@H](CC[C@@H]6[C@@H]5C[C@@H](O)[C@]5(C)[C@@H](C7=CC(=O)OC7)CC[C@]65O)C4)O[C@@H]3C)O[C@@H]2C)C[C@H](O)[C@@H]1O [DIGOXIN]
- Activity (NCI-H460 [9]): 4.06%
- Activity (NCI-H460 [10]): 0.6%
- Activity (NCI-H460 [11]): 90.71%
- Activity (NCI-H460 [12]): 4.64%

Compound: C[C@]12CC[C@H](OC3O[C@H](CO)[C@@H](O[C@@H]4O[C@H](CO)[C@@H](O)[C@H](O)[C@H]4O)[C@H](O)[C@H]3O)C[C@H]1CC[C@@H]1[C@@H]2C[C@@H](O)[C@]2(C)[C@@H](C3=CC(=O)OC3)CC[C@]12O (stereo not given in full)
- Activity (NCI-H460 [1]): Active

Compound: C[C@]12CC[C@@H](OC3O[C@H](CO)[C@@H](O)[C@H](O)[C@@H]3O)C[C@H]1CC[C@@H]1[C@@H]2C[C@@H](O)[C@]2(C)[C@@H](C3=CC(=O)OC3)CC[C@]12O (stereo not given in full)
- Activity (NCI-H460 [1]): Active

Compound: C[C@]12CC[C@H](OC3O[C@H](CO)[C@@H](O)[C@H](O)[C@H]3O)C[C@H]1CC[C@@H]1[C@@H]2C[C@@H](O)[C@]2(C)[C@@H](C3=CC(=O)OC3)CC[C@]12O (stereo not given in full)
- Activity (NCI-H460 [2]): Active

Compound: C[C@H]1O[C@@H](O[C@H]2[C@@H](O)CC(O[C@H]3CC[C@@]4(C)[C@H](CC[C@@H]5[C@@H]4C[C@@H](O)[C@]4(C)[C@@H](C6=CC(=O)OC6)CC[C@]54O)C3)O[C@@H]2C)C[C@H](O)[C@@H]1O (stereo not given in full)
- Activity (NCI-H460 [1]): Active

Compound: C[C@@H]1OC(O[C@H]2CC[C@@]3(C)[C@H](CC[C@@H]4[C@@H]3C[C@@H](O)[C@]3(C)[C@@H](C5=CC(=O)OC5)CC[C@]43O)C2)[C@@H](O)[C@H](O)[C@@H]1O (stereo not given in full)
- Activity (NCI-H460 [2]): Active
- Activity (NCI-H460 [1]): Active
- Activity (NCI-H460 [3]): 25.02%
- Activity [4]: Tde
- Activity (NCI-H460 [5]): 4.21%
- Activity (NCI-H460 [6]): 9.01%
- Activity [7]: Active
- Activity (NCI-H460 [8]): 61.75%

Compound: C[C@@H]1OC(O[C@H]2CC[C@@]3(C)[C@H](CC[C@@H]4[C@@H]3C[C@@H](O)[C@]3(C)[C@@H](C5=CC(=O)OC5)CC[C@]43O)C2)[C@H](O)[C@H](O)[C@H]1O (stereo not given in full)
- Activity (NCI-H460 [2]): Active
- Activity (NCI-H460 [1]): Active
- Activity (NCI-H460 [3]): 9.35%
- Activity [4]: Tde
- Activity (NCI-H460 [5]): 1.55%
- Activity (NCI-H460 [6]): 5.5%
- Activity [7]: Active
- Activity (NCI-H460 [8]): 83.59%

Compound: C[C@]12CC[C@@H](O)C[C@H]1CC[C@@H]1[C@@H]2C[C@@H](O)[C@]2(C)[C@@H](C3=CC(=O)OC3)CC[C@]12O
- Activity (NCI-H460 [1]): Active
